The compounds below were run on U-937 (assay: Cytotoxicity in UV-irradiated human U937 cells exposed to photosensitizer for 2 hrs before irradiation for 20 mins by WST-1 assay). Conditions: U-937, light or radiation study.
Format: functional, cell-based
In short: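 Compounds were made up as 8 mM DMSO stocks and diluted into culture medium so that final DMSO on cells stayed below 0.5%. Cells were tested across a concentration range both in the dark and with light exposure. Values are the average of at least three independent runs.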

SMILES	IC50
c1ccc(C2c3ccccc3Nc3ccccc32)cc1	170 nM
c1ccc2c(c1)Cc1ccccc1N2 [ACRIDAN]	680 nM
c1ccc2c(c1)[nH]c1ccccc12 [CARBAZOLE]	5560 nM
C1=Cc2ccccc2Nc2ccccc21 [IMINOSTILBENE]	2580 nM
c1ccc2c(c1)Nc1ccccc1S2 [PHENOTHIAZINE]	1390 nM
c1ccc2c(c1)Nc1ccccc1O2 [PHENOXAZINE]	14500 nM

Reference: ChEMBL document CHEMBL2062459, “Type 1 Phototherapeutic Agents. 2. Cancer Cell Viability and ESR Studies of Tricyclic Diarylamines” (ACS Med Chem Lett, 2012)
